From ChEMBL document CHEMBL1152253, “Inhibition of the CRM1-mediated nucleocytoplasmic transport by N-azolylacrylates: structure-activity relationship and mechanism of action” (Bioorg Med Chem, 2008)
Values after ≈ are worked out from the molar mass of the structure shown. Active and inactive are the calls of the source. The calls are words filed in the database; no cut-off is given here.

What was measured:
[1] = molecular target: Exportin-1 (Homo sapiens) (UniProt O14980); assay: Inhibition of CRM1-mediated nucleocytoplasmic transport of RevM5 mutant in HEK293 cells assessed as RevM5-GFP nuclear localization at 2 ug/ml after 2 hrs by fluorescence microscopy; assay type: cell-based
Exportin-1 (Homo sapiens), sequence (O14980 whole entry): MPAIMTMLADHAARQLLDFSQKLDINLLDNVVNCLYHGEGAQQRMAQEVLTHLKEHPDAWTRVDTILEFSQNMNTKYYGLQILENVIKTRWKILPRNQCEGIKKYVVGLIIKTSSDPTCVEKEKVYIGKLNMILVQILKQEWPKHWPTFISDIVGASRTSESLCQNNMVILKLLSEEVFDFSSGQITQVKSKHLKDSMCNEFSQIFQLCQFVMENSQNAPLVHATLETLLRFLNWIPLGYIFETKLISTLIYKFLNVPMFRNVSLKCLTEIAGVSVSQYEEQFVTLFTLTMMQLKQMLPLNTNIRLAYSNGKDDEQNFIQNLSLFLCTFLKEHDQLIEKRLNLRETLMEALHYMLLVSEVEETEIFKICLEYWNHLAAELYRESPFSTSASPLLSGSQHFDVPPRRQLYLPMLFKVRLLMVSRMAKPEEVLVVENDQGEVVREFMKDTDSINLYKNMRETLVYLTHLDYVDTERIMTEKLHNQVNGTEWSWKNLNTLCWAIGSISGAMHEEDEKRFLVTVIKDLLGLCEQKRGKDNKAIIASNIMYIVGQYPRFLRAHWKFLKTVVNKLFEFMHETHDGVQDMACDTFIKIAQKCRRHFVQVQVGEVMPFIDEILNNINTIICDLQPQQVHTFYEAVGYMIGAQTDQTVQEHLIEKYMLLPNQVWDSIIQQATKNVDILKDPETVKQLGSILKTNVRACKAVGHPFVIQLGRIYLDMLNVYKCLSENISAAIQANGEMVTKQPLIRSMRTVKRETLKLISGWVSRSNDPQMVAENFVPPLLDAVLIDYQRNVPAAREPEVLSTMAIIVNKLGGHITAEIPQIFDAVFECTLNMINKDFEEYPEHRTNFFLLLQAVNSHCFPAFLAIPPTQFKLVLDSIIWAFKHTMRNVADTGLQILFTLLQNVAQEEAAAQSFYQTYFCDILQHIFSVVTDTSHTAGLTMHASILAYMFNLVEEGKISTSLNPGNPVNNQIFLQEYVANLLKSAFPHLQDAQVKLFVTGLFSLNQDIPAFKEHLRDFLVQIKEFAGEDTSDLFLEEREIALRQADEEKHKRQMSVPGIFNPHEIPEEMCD
Method in brief: (§1)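 HEK 293T cells in 96-well trays were transfected with pRevM5-GFP by calcium phosphate, and compound was added one day later. RevM5-GFP distribution was scored by fluorescence microscopy 2 h after addition. Mainly nuclear localization was scored positive; cytoplasmic localization was scored negative.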

[2] = molecular target: Exportin-1 (Homo sapiens) (UniProt O14980); assay: Inhibition of CRM1-mediated nucleocytoplasmic transport of HIV1 RevM5 mutant in human HeLa cells assessed as HIV1 RevM5-GFP nuclear localization at 10 ug/ml after 2 hrs by fluorescence microscopy; assay type: cell-based
Method in brief: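 HeLa cells, grown in DMEM with 10% heat-inactivated FCS, 2 mM L-glutamine, 0.1% bicarbonate and gentamicin, were plated on glass-bottom dishes and transfected to express RevM5-GFP. RevM5-GFP is a Rev mutant that stays cytoplasmic but can still enter the nucleus. Compound was added, and after 2 h cellular RevM5-GFP distribution, nuclear versus cytoplasmic, was read by fluorescence microscopy with DIC images.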

HeLa [3] = assay: Inhibition of Rev-BFP/CRM1-EYFP interaction in human HeLa cells assessed as Rev-BFP/CRM1-EYFP nuclear colocalization at 10 ug/mL after 120 mins by fluorescence microscopy; assay type: cell-based
Method in brief: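 HeLa cells on glass-bottom dishes, about 50% confluent, were co-transfected with Rev-BFP and CRM1-EYFP. One day later cells were washed with PBS and treated with compound in complete DMEM. Nucleolar co-localization of CRM1-EYFP with Rev was examined by live confocal microscopy at 30, 120 and 180 min and 24 h.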

HeLa [4] = assay: Inhibition of Rev-BFP/CRM1Cys528Ser-EYFP mutant interaction in human HeLa cells assessed as Rev-BFP/CRM1Cys528Ser-EYFP nuclear colocalization at 10 ug/mL after 2 hrs by fluorescence microscopy; assay type: cell-based
Method in brief: (§2)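 HeLa cells were co-transfected with Rev-BFP and the EYFP-CRM1 Cys528 mutant. One day after transfection they were washed with PBS and treated with compound in complete DMEM. Co-localization was followed by live-cell confocal microscopy at 30, 120 and 180 min and 24 h.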

[5] = molecular target: Exportin-1 (Homo sapiens) (UniProt O14980); assay: Inhibition of CRM1-mediated nucleocytoplasmic transport of RevM5 mutant in HEK293 cells assessed as RevM5-GFP nuclear localization at 10 ug/ml after 2 hrs by fluorescence microscopy; assay type: cell-based; method in brief: as §1
[6] = molecular target: Exportin-1 (Homo sapiens) (UniProt O14980); assay: Inhibition of CRM1-mediated nucleocytoplasmic transport of RevM5 mutant in HEK293 cells assessed as RevM5-GFP nuclear localization at 0.08 ug/ml after 2 hrs by fluorescence microscopy; assay type: cell-based; method in brief: as §1
[7] = system: Human immunodeficiency virus 1; assay: Antiviral activity against HIV1 NL4-3 infected in HEK293T cells assessed as inhibition of virion-associated p24 antigen production after 24 hrs by ELISA; assay type: functional, organism-based
Method in brief: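 HEK 293T cells in DMEM with 10% heat-inactivated FCS were transfected with the HIV-1 molecular clone NL4-3 by calcium phosphate. Compounds were added at a range of concentrations. Virus-associated p24 antigen in the supernatant was measured by ELISA 24 h after compound addition.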

[8] = system: Human immunodeficiency virus 1; assay: Antiviral activity against HIV1 3B infected in human OM10.1 cells assessed as inhibition of TNF-alpha-induced viral p24 production at 5 ug/mL after 48 hrs by ELISA; assay type: functional; design: scale not given: the % may be the effect or the level left
Method in brief: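 OM10.1 cells chronically infected with HIV-1(IIIB), grown in RPMI 1640 with 10% FCS, were washed twice to remove cell-free virus and seeded at 120,000 cells/well with compound. Cultures were stimulated with 1 ng/ml TNF-α and incubated 48 h at 37 °C. Supernatant p24 was measured by ELISA.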

[9] = Cytotoxicity against HIV1 3B infected human OM10.1 cells at 10 ug/mL after 48 hrs by MTT assay; assay type: cell-based
Method in brief: (§3)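 Cytotoxicity was read by MTT viability staining on the same TNF-α-stimulated (1 ng/ml), twice-washed HIV-1(IIIB) chronically infected OM10.1 cultures (120,000 cells/well). Compound was present throughout the 48 h incubation at 37 °C.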

[10] = Cytotoxicity against HIV1 3B infected human OM10.1 cells at 20 ug/mL after 48 hrs by MTT assay; assay type: cell-based; method in brief: as §3
HeLa [11] = assay: Inhibition of Rev-BFP/CRM1Cys528Ser-EYFP mutant interaction in human HeLa cells assessed as Rev-BFP/CRM1Cys528Ser-EYFP nuclear colocalization after 2 hrs by fluorescence microscopy; assay type: cell-based; method in brief: as §2
[12] = molecular target: Exportin-1 (Homo sapiens) (UniProt O14980); assay: Inhibition of CRM1-mediated nucleocytoplasmic transport of RevM5 mutant in HEK293 cells assessed as RevM5-GFP nuclear localization at 0.4 ug/ml after 2 hrs by fluorescence microscopy; assay type: cell-based; method in brief: as §1

With `CCOC(=O)/C=C\n1nnc(-c2cccc(Cl)c2)n1` the Activity [1] was “Active”, the Activity [2] was “Active” and the Activity (HeLa [3]) was “Active”. The Activity (HeLa [4]) was “inactive”, the Activity [5] was “Active” and the Activity [6] was “inactive”. For the same molecule, the EC50 ([7]; Human immunodeficiency virus 1, NL4-3, HEK-293T) was 0.2 µg/mL (≈ 0.718 µM), the Activity [8] was 94% and the Activity [9] was “Toxic”. For the same molecule, the Activity [10] was “Toxic”.
With `Clc1cccc(-c2nnn[nH]2)c1` the Activity [1] was “inactive”, the Activity [2] was “inactive” and the Activity (HeLa [11]) was “inactive”. For the same molecule, the Activity [5] was “inactive”, the Activity [12] was “inactive” and the Activity [6] was “inactive”. The Activity ([7]; HEK-293T) was “inactive”.
